Data reported in ChEMBL document CHEMBL1157254, “Metabolites of the "smoke tree", Dalea spinosa, potentiate antibiotic activity against multidrug-resistant Staphylococcus aureus” (2006).
Active and inactive are the calls of the source. The rule behind the calls is not given here.

Columns and labels:
[1] = target: T1, Quinolone resistance protein NorA (Staphylococcus aureus) (UniProt P0A0J7); test: Inhibition of NorA efflux pump in wild-type Staphylococcus aureus 8325-4 assessed as fold reduction of berberine MIC at 42 uM by twofold serial dilution method
T1 sequence (whole entry): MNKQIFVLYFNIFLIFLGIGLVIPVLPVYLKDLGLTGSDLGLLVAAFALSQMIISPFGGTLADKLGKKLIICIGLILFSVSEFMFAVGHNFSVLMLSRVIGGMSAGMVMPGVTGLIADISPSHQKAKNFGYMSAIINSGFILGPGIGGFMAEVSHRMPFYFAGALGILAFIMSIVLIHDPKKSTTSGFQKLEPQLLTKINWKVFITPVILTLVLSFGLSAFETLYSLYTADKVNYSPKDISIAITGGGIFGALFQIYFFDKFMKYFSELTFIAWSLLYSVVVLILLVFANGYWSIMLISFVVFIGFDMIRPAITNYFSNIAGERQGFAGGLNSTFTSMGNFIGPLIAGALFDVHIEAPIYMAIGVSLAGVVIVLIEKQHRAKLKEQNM
Outline: (§1)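 Checkerboard assay in 96-well plates. Berberine is diluted 2-fold from 30 to 0.5 µg/mL (89-1.5 µM) across rows, and plant compound from 15 to 0.015 µg/mL across columns, with single-agent dilution series on each plate. Inoculum 5 × 10⁶ CFU/mL, 24 h at 37 °C, growth read at A600. Result is the fold reduction in berberine MIC.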

Pseudomonas aeruginosa = test: Antimicrobial activity against Pseudomonas aeruginosa PA14 by twofold serial dilution method; format: functional
Staphylococcus aureus [2] = test: Inhibition of MDR protein in wild-type Staphylococcus aureus 8325-4 assessed as potentiation of antimicrobial activity of berberine after 18 hrs by twofold serial dilution method
Enterococcus faecalis = test: Antimicrobial activity against Enterococcus faecalis V583 by twofold serial dilution method; format: functional
Escherichia coli = test: Antimicrobial activity against wild-type Escherichia coli K12 by twofold serial dilution method; format: functional
Candida albicans = test: Antimicrobial activity against Candida albicans F5 by twofold serial dilution method; format: functional
Saccharomyces cerevisiae = test: Antimicrobial activity against Saccharomyces cerevisiae BY4742 by twofold serial dilution method; format: functional
Staphylococcus aureus [3] = test: Antimicrobial activity against wild-type Staphylococcus aureus 8325-4 by twofold serial dilution method; format: functional
[4] = target: T1, Quinolone resistance protein NorA (Staphylococcus aureus); test: Inhibition of NorA efflux pump in Staphylococcus aureus K2361 mutant overexpressing NorA assessed as potentiation of berberine-induced antimicrobial activity at 42 uM by twofold serial dilution method; outline: as §1
[5] = target: T1, Quinolone resistance protein NorA (Staphylococcus aureus); test: Inhibition of NorA efflux pump in Staphylococcus aureus K2361 mutant overexpressing NorA assessed as potentiation of berberine-induced antimicrobial activity at 48 uM by twofold serial dilution method; outline: as §1
[6] = target: T1, Quinolone resistance protein NorA (Staphylococcus aureus); test: Inhibition of NorA efflux pump in Staphylococcus aureus K1758 mutant assessed as fold reduction of berberine MIC at 56 uM by twofold serial dilution method; outline: as §1
[7] = target: T1, Quinolone resistance protein NorA (Staphylococcus aureus); test: Inhibition of NorA efflux pump in wild-type Staphylococcus aureus 8325-4 assessed as fold reduction of berberine MIC at 56 uM by twofold serial dilution method; outline: as §1
[8] = target: T1, Quinolone resistance protein NorA (Staphylococcus aureus); test: Inhibition of NorA efflux pump in Staphylococcus aureus K2361 mutant overexpressing NorA assessed as potentiation of berberine-induced antimicrobial activity at 56 uM by twofold serial dilution method; outline: as §1
[9] = target: T1, Quinolone resistance protein NorA (Staphylococcus aureus); test: Inhibition of NorA efflux pump in Staphylococcus aureus K1758 mutant assessed as fold reduction of berberine MIC at 48 uM by twofold serial dilution method; outline: as §1
[10] = target: T1, Quinolone resistance protein NorA (Staphylococcus aureus); test: Inhibition of NorA efflux pump in wild-type Staphylococcus aureus 8325-4 assessed as fold reduction of berberine MIC at 48 uM by twofold serial dilution method; outline: as §1
Staphylococcus aureus [11] = test: Antimicrobial activity against NorA knockout Staphylococcus aureus K1758 mutant; format: functional
Staphylococcus aureus [12] = test: Antimicrobial activity against wild-type Staphylococcus aureus 8325-4; format: functional
Outline: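 Wild-type S. aureus 8325-4 grown in Mueller-Hinton broth and inoculated at 10⁵ cells/mL. Test compound serially diluted 2-fold from 50 µg/mL ([…]). Incubated 18 h at 37 °C. Growth read as absorbance at 600 nm. Triplicate, following NCCLS recommendations.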

Staphylococcus aureus [13] = test: Antimicrobial activity against Staphylococcus aureus K2361 mutant overexpressing NorA; format: functional

Structure (SMILES) | fold change (FC) [1] | MIC (Pseudomonas aeruginosa) | Activity (Staphylococcus aureus [2]) | MIC (Enterococcus faecalis) | MIC (Escherichia coli) | MIC (Candida albicans) | MIC (Saccharomyces cerevisiae) | MIC (Staphylococcus aureus [3]) | Activity [4] | Activity [5] | fold change (FC) [6] | fold change (FC) [7] | Activity [8] | fold change (FC) [9] | fold change (FC) [10] | MIC (Staphylococcus aureus [11]) | MIC (Staphylococcus aureus [12]) | MIC (Staphylococcus aureus [13])
COc1cc(OC(C)=O)ccc1-c1oc2cc3c(cc2c1C=O)OCO3 [SPINOSAN A ACETATE] | 62 | > 140 µM | Active | > 140 µM | > 140 µM | > 140 µM | > 140 µM | > 140 µM | Active |  |  |  |  |  |  |  |  | 
COc1ccc(-c2coc3cc(O)c(OC)cc3c2=O)c(O)c1 |  | > 140 µM | Active | > 140 µM | > 140 µM | > 140 µM | > 140 µM | > 140 µM |  | inactive |  |  |  |  |  |  |  | 
COc1ccc2c(c1)O[C@@H]1c3ccc(O)cc3OC[C@H]21 |  | > 140 µM | Active | > 140 µM | > 140 µM | > 140 µM | > 140 µM | > 140 µM |  |  | 4 | 4 | inactive |  |  |  |  | 
COc1cc(O)ccc1-c1oc2cc3c(cc2c1C=O)OCO3 [SPINOSAN A] |  | > 140 µM | Active | > 140 µM | > 140 µM | > 140 µM | > 140 µM | > 140 µM |  | inactive |  |  |  | 15 | 8 |  |  | 
COc1ccc2c(C=O)c(-c3ccc(O)cc3OC)oc2c1 [SPINOSAN B] |  | > 140 µM | inactive | > 140 µM | > 140 µM | > 140 µM | > 140 µM | > 140 µM |  |  |  |  |  |  |  |  |  | 
COc1ccc2c(c1)O[C@@H]1c3ccc(OC)c(O)c3OC[C@H]21 |  | > 140 µM | inactive | > 140 µM | > 140 µM | > 140 µM | > 140 µM | > 140 µM |  |  |  |  |  |  |  |  |  | 
COc1ccc2cc3[n+](cc2c1OC)CCc1cc2c(cc1-3)OCO2 [BERBERINE CHLORIDE] |  |  |  |  |  |  |  |  |  |  |  |  |  |  |  | 89 µM | 372 µM | > 1490 µM
